Converted amounts (≈) assume the structure as drawn. The source made the active and inactive calls. The calls are words filed in the database; no cut-off is given here.
Legend:
[1] = tested on: Staphylococcus aureus; experiment: Antibacterial activity against methicillin-sensitive Staphylococcus aureus ATCC 9144 after 20 hrs by broth micro dilution method; type: functional; conditions: ATCC 9144, 20 h
Summary of the method: (§1)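 Broth microdilution per CLSI guidelines in Mueller Hinton Broth. Growth was read as optical density at 600 nm after 20 hours. The MIC was taken as the lowest drug concentration at which OD600 stayed below 0.10. Run in triplicate.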

[2] = tested on: Staphylococcus aureus; experiment: Antibacterial activity against methicillin-resistant Staphylococcus aureus EMRSA-15 after 20 hrs by broth microdilution method; type: functional; conditions: EMRSA-15, 20 h
Summary of the method: (§2)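 Broth microdilution per CLSI guidelines in Mueller Hinton Broth. Growth read as optical density at 600 nm after 20 h. MIC taken as the lowest concentration giving OD600 below 0.10. Run in triplicate.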

[3] = tested on: Staphylococcus aureus; experiment: Antibacterial activity against methicillin-resistant Staphylococcus aureus EMRSA-16 after 20 hrs by broth microdilution method; type: functional; conditions: EMRSA-16, 20 h; summary of the method: as §2
[4] = tested on: HeLa; experiment: Cytotoxicity against human HeLa cells assessed as reduction in cell viability after 96 hrs by MTT assay; type: cell-based
Summary of the method: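 HeLa cells were kept in DMEM with 10% FBS, 2 mM L-glutamine, non-essential amino acids and penicillin-streptomycin at 37 °C, 5% CO2. 10,000 cells per well were plated and left 24 h. Compound was then added in triplicate for 96 h continuous exposure. MTT read-out was absorbance at 570 nm. IC50 came from dose-response analysis.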

[5] = tested on: WI-38; experiment: Cytotoxicity against human WI38 cells assessed as reduction in cell viability after 96 hrs by MTT assay; type: cell-based; conditions: WI-38, 96 h
Summary of the method: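 WI-38 lung fibroblasts were kept in DMEM with 15% FBS, 2 mM L-glutamine, non-essential amino acids and penicillin-streptomycin at 37 °C, 5% CO2. 10,000 cells per well were plated and left 24 h. Compound was then added in triplicate for 96 h continuous exposure. MTT read-out was absorbance at 570 nm. IC50 came from dose-response fitting.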

[6] = tested on: Staphylococcus epidermidis; experiment: Antibacterial activity against Staphylococcus epidermidis ATCC 35984 after 20 hrs by broth microdilution method; type: functional; conditions: RP62A; summary of the method: as §1
[7] = tested on: Staphylococcus aureus; experiment: Antibacterial activity against Staphylococcus aureus A1988 after 20 hrs by broth microdilution method; type: functional; conditions: A1988, 20 h; summary of the method: as §1
[8] = tested on: Staphylococcus aureus; experiment: Antibacterial activity against Staphylococcus aureus BGW541 after 20 hrs by broth microdilution method; type: functional; conditions: BGW541, 20 h; summary of the method: as §1
[9] = tested on: Staphylococcus aureus; experiment: Antibacterial activity against methicillin-resistant Staphylococcus aureus NCTC 12493 after 20 hrs by broth microdilution method; type: functional; conditions: NCTC 12493, 20 h; summary of the method: as §2
[10] = tested on: Staphylococcus aureus; experiment: Antibacterial activity against Staphylococcus aureus isolate 13142 after 20 hrs by broth microdilution method; type: functional; conditions: isolate 13142, 20 h; summary of the method: as §1
[11] = tested on: Staphylococcus aureus; experiment: Antibacterial activity against Staphylococcus aureus NCTC 6571 after 20 hrs by broth microdilution method; type: functional; conditions: NCTC 6571, 20 h; summary of the method: as §1
[12] = tested on: Staphylococcus aureus; experiment: Antibacterial activity against Staphylococcus aureus NCTC 8325 after 20 hrs by broth microdilution method; type: functional; conditions: NCTC 8325, 20 h; summary of the method: as §1
[13] = tested on: Klebsiella pneumoniae; experiment: Antibacterial activity against Klebsiella pneumoniae NCTC 13368 after 20 hrs by broth micro dilution method; type: functional; conditions: NCTC 13368, 20 h; summary of the method: as §1
[14] = tested on: Klebsiella pneumoniae; experiment: Antibacterial activity against Klebsiella pneumoniae M6 after 20 hrs by broth micro dilution method; type: functional; conditions: M6, 20 h; summary of the method: as §1
[15] = tested on: Acinetobacter baumannii; experiment: Antibacterial activity against Acinetobacter baumannii ATCC BAA-1710 after 20 hrs by broth micro dilution method; type: functional; conditions: ATCC BAA-1710, 20 h; summary of the method: as §1
[16] = tested on: Acinetobacter baumannii; experiment: Antibacterial activity against Acinetobacter baumannii ATCC 17978 after 20 hrs by broth micro dilution method; type: functional; conditions: ATCC 17978, 20 h; summary of the method: as §1
[17] = tested on: Pseudomonas aeruginosa; experiment: Antibacterial activity against Pseudomonas aeruginosa PAO1 after 20 hrs by broth micro dilution method; type: functional; conditions: PAO1, 20 h; summary of the method: as §1
[18] = tested on: Pseudomonas aeruginosa; experiment: Antibacterial activity against Pseudomonas aeruginosa NCTC 13437 after 20 hrs by broth micro dilution method; type: functional; conditions: NCTC 13437, 20 h; summary of the method: as §1
[19] = tested on: Staphylococcus aureus; experiment: Bactericidal activity against methicillin-sensitive Staphylococcus aureus ATCC 9144 after 24 hrs; type: functional; conditions: ATCC 9144, 24 h
Summary of the method: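 From the MIC plate, 10ul was taken from every well at and above the MIC and spotted onto tryptic soy agar. Plates were incubated 24 h at 37 °C. The MBC was the concentration at which no colonies grew.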

[20] = tested on: Staphylococcus aureus; experiment: Ratio of MBC to MIC against methicillin-sensitive Staphylococcus aureus ATCC 9144; type: functional
Summary of the method: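 MBC/MIC ratio from the broth microdilution MIC (Mueller Hinton Broth, OD600 <0.10 after 20 h, triplicate) and the MBC (MIC-plate wells at and above the MIC spotted on tryptic soy agar, 37 °C 24 h, no colonies). A ratio of 1 or 2 was taken as bactericidal; 4 or 16 as bacteriostatic.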

[21] = tested on: Staphylococcus aureus; experiment: Bacteriostatic activity against methicillin-resistant Staphylococcus aureus EMRSA-15 at 4 times MIC after 5 to 24 hrs by time kill assay; type: functional
Summary of the method: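 Mueller Hinton Broth flasks (50 mL) inoculated at ~10^6 cfu/mL. Agent added at 4x MIC and shaken at 200 rpm, 37 °C. Samples taken hourly for 8 h and at 24 h. Viable counts by modified Miles-Misra dilution. Values are the average of at least three replicate experiments, SEM shown.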

SMILES	MIC [1]	MIC [2]	MIC [3]	IC50 [4]	IC50 [5]	MIC [6]	MIC [7]	MIC [8]	MIC [9]	MIC [10]	MIC [11]	MIC [12]	MIC [13]	MIC [14]	MIC [15]	MIC [16]	MIC [17]	MIC [18]	also measured
O=[N+]([O-])c1ccc(C2=NOC(c3ccc(-c4ccncc4)cc3)C2)o1 (stereo unspecified)	64 µg/mL (≈ 191 µM)	128 µg/mL (≈ 382 µM)	64 µg/mL (≈ 191 µM)	> 50 µM	> 50 µM														
O=C(O)c1cn(C2CC2)c2cc(N3CCNCC3)c(F)cc2c1=O [CIPROFLOXACIN]		32 µg/mL (≈ 96.6 µM)	32 µg/mL (≈ 96.6 µM)			0.125 to 0.5 µg/mL (≈ 0.377 to 1.51 µM)	0.25 µg/mL (≈ 0.754 µM)	0.5 µg/mL (≈ 1.51 µM)	0.5 µg/mL (≈ 1.51 µM)	0.25 µg/mL (≈ 0.754 µM)	0.25 to 0.5 µg/mL (≈ 0.754 to 1.51 µM)	0.125 to 0.25 µg/mL (≈ 0.377 to 0.754 µM)							
CC1(C)S[C@@H]2[C@H](NC(=O)[C@H](N)c3ccc(O)cc3)C(=O)N2[C@H]1C(=O)O [AMOXICILLIN]	0.1 to 2 µg/mL (≈ 0.274 to 5.47 µM)	128 µg/mL (≈ 350 µM)	> 128 µg/mL			128 µg/mL (≈ 350 µM)	> 128 µg/mL	0.25 to 0.5 µg/mL (≈ 0.684 to 1.37 µM)	> 128 µg/mL	0.25 µg/mL (≈ 0.684 µM)	0.25 µg/mL (≈ 0.684 µM)	0.25 to 0.5 µg/mL (≈ 0.684 to 1.37 µM)							
COc1cccc2c1C(=O)c1c(O)c3c(c(O)c1C2=O)C[C@@](O)(C(=O)CO)C[C@@H]3O[C@H]1C[C@H](N)[C@H](O)[C@H](C)O1 [DOXORUBICIN]				0.071 µM	0.071 µM														
O=[N+]([O-])c1ccc(C2=NOC(c3ccc(N4CCN(Cc5ccncc5)CC4)cc3)C2)o1 (stereo unspecified)	16 µg/mL (≈ 36.9 µM)	> 128 µg/mL	128 µg/mL (≈ 295 µM)	> 50 µM	> 50 µM								> 128 µg/mL	> 128 µg/mL	> 128 µg/mL	> 128 µg/mL	> 128 µg/mL	> 128 µg/mL	
O=[N+]([O-])c1ccc(C2=NOC(c3ccc(N4CCN(Cc5ccc(F)nc5)CC4)cc3)C2)o1 (stereo unspecified)	32 µg/mL (≈ 70.9 µM)	128 µg/mL (≈ 284 µM)	16 µg/mL (≈ 35.4 µM)	> 50 µM	> 50 µM								> 128 µg/mL	> 128 µg/mL	> 128 µg/mL	> 128 µg/mL	> 128 µg/mL	> 128 µg/mL	
O=[N+]([O-])c1ccc(C2=NOC(c3ccc(-c4cccnc4)cc3)C2)o1 (stereo unspecified)	32 µg/mL (≈ 95.4 µM)	64 µg/mL (≈ 191 µM)	16 µg/mL (≈ 47.7 µM)	> 50 µM	> 50 µM														
O=[N+]([O-])c1ccc(C2=NOC(c3ccc(N4CCN(Cc5ccccn5)CC4)cc3)C2)o1 (stereo unspecified)	16 µg/mL (≈ 36.9 µM)	32 µg/mL (≈ 73.8 µM)	32 µg/mL (≈ 73.8 µM)	> 50 µM	> 50 µM	8 to 16 µg/mL (≈ 18.5 to 36.9 µM)	16 µg/mL (≈ 36.9 µM)	8 to 16 µg/mL (≈ 18.5 to 36.9 µM)	8 µg/mL (≈ 18.5 µM)	8 to 16 µg/mL (≈ 18.5 to 36.9 µM)	16 to 32 µg/mL (≈ 36.9 to 73.8 µM)	16 µg/mL (≈ 36.9 µM)	> 128 µg/mL	> 128 µg/mL	> 128 µg/mL	> 128 µg/mL	> 128 µg/mL	> 128 µg/mL	MBC [19]: ≥ 128 µg/mL; Ratio [20]: 8
COc1ccc(CN2CCN(c3ccc(C4CC(c5ccc([N+](=O)[O-])o5)=NO4)cc3)CC2)cn1 (stereo unspecified)	32 µg/mL (≈ 69 µM)	128 µg/mL (≈ 276 µM)	32 µg/mL (≈ 69 µM)	> 50 µM	> 50 µM								> 128 µg/mL	> 128 µg/mL	> 128 µg/mL	> 128 µg/mL	> 128 µg/mL	> 128 µg/mL	
O=[N+]([O-])c1ccc(C2=NOC(c3ccc(N4CCN(Cc5cccnc5)CC4)cc3)C2)o1 (stereo unspecified)	16 µg/mL (≈ 36.9 µM)	16 µg/mL (≈ 36.9 µM)	32 µg/mL (≈ 73.8 µM)	> 50 µM	> 50 µM	4 to 8 µg/mL (≈ 9.23 to 18.5 µM)	8 µg/mL (≈ 18.5 µM)	8 µg/mL (≈ 18.5 µM)	4 to 8 µg/mL (≈ 9.23 to 18.5 µM)	8 to 16 µg/mL (≈ 18.5 to 36.9 µM)	16 µg/mL (≈ 36.9 µM)	16 µg/mL (≈ 36.9 µM)	> 128 µg/mL	> 128 µg/mL	> 128 µg/mL	> 128 µg/mL	> 128 µg/mL	> 128 µg/mL	MBC [19]: ≥ 128 µg/mL; Ratio [20]: 8; Activity [21]: Active
CC(C)(C)OC(=O)N1CCN(c2ccc(C3CC(c4ccc([N+](=O)[O-])o4)=NO3)cc2)CC1 (stereo unspecified)	32 µg/mL (≈ 72.3 µM)	> 128 µg/mL	> 128 µg/mL	> 50 µM	> 50 µM								> 128 µg/mL	> 128 µg/mL	> 128 µg/mL	> 128 µg/mL	> 128 µg/mL	> 128 µg/mL	
O=[N+]([O-])c1ccc(C2=NOC(c3ccc(-c4ccccn4)cc3)C2)o1 (stereo unspecified)	> 128 µg/mL	> 128 µg/mL	> 128 µg/mL	> 50 µM	> 50 µM														
O=C1CN(/N=C/c2ccc([N+](=O)[O-])o2)C(=O)N1 [NITROFURANTOIN]	16 µg/mL (≈ 67.2 µM)	16 µg/mL (≈ 67.2 µM)	16 µg/mL (≈ 67.2 µM)			16 µg/mL (≈ 67.2 µM)	16 µg/mL (≈ 67.2 µM)	16 µg/mL (≈ 67.2 µM)	16 µg/mL (≈ 67.2 µM)	16 µg/mL (≈ 67.2 µM)	16 µg/mL (≈ 67.2 µM)	16 µg/mL (≈ 67.2 µM)							

— ChEMBL document CHEMBL4052664, “Novel pyridyl nitrofuranyl isoxazolines show antibacterial activity against multiple drug resistant Staphylococcus species” (Bioorg Med Chem, 2017)
